# Assay outcomes: PubChem, several laboratories
# RAM network inh: inhibitors of the yeast RAM network, primary screen, dse1pr::URA3 reporter, 5-FOA selection. S. cerevisiae dse1pr::URA3 reporter, 5-FOA growth OD615, 2 d; analog-sensitive cbk1-as2 kinase mutant strain. inhibition, % at 50 µM. 1.8% of 190,000 active. AID 868, 2007;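 active = inhibition above a set limit, 3 SD over mean compound inhibition, cut at about 8.4% in these data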;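 also: 0% = DMSO-only wells with no growth and 100% = 10 µM 1-NA-PP1 full growth; inhibition rescues growth on 5-FOA so higher OD means more RAM inhibition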
# INS promoter inh: inhibitors of insulin promoter-driven GFP, primary screen, imaging, TRM-6 cells, eGFP reporter, cell count | reporter expression induced with tamoxifen | inhibition, % at 2 µM | 0.9% of 130,000 active | AID 1273, 2008;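 active = inhibition above the mean plus 3 SD, with well images judged a real hit on visual review, cut at about 60% in these data, passing the limit was not always enough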
# Yeast growth inh: growth inhibitors of yeast BB579 in restrictive medium, primary screen, yeast lifespan-shortening project, S. cerevisiae; OD615, 48 h; inhibition, % at 10 µM; 0.51% of 140,000 active;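 active = inhibition above a set limit, 3 SD over the mean compound inhibition, cut at about 44% in these data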
#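 Detection: OD615 turbidity measurement; Material: Saccharomyces cerevisiae DeaD strain BB579, replicative lifespan model yeast; Timing: 48 h exposure, 30 °C; Doses: single 10 µM dose; Medium: CSMM-D restrictive synthetic medium containing dextrose (glucose); Controls: amphotericin B at 10 µg/mL as positive control.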
# Yeast lifespan up: compounds extending yeast replicative lifespan, primary screen, S. cerevisiae, OD615; 0.68% of 130,000 active; inhibition of the nicotinamide effect, % at 10 µM; AID 775, 2007; S. cerevisiae growth with nicotinamide; deaD strain in restrictive glucose medium;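 active = inhibition above a set limit, placed 3 SD over the median of all compounds, cut at about 26% in these data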;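 also: 0% = nicotinamide-treated wells and 100% = cells grown without nicotinamide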
#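 System: Modified budding yeast, DeaD strain | Buffer or medium: Restrictive glucose medium | Also added: 1.5 mM nicotinamide | Doses: 10 µM single point, 0.25% DMSO | Schedule: 48 h compound exposure at 30 °C, humidified | Detection: Absorbance at 615 nm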
# Insulin prom up: insulin promoter activators in MIN6 cells, imaging, high-content screening, mouse beta cells; MIN6 insulin promoter-GFP reporter; stronger effect = higher value; AID 1625, 2009; z-score at 5 µM; 0.3% of 190,000 active;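 active = z-score above 3 at 5 µM with at least 500 cells counted in the well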
# The depositor's hits bear a star; . = not tested or not shown. Sampled rows, rich in hits. Any-hit rate of the full collection: about 3.1%.
SMILES,RAM network inh,INS promoter inh,Yeast growth inh,Yeast lifespan up,Insulin prom up
O=C(CCS(=O)(=O)c1cccs1)Nc1ccc(C(=O)NC2CCN(Cc3ccccc3)CC2)cc1,3,.,.,.,0.72
Cc1ccc(S(=O)(=O)N(CC(=O)Nc2ccccc2C(=O)O)c2ccccc2)cc1,8.7*,.,.,.,0.26
CC(=O)CCc1c(C)[nH]c2ccccc2c1=O,0,-28,-19,-5,-0.12
CC(=O)Nc1nc(C)c(Oc2ccccc2)c(=O)[nH]1,0,0,-40,81*,-0.34
CN(c1ccccc1)c1ccc(/C=C(\CCC(=O)O)c2nc3ccccc3s2)cc1[N+](=O)[O-],6,-19,-11,-5,-0.14
O=C(CSc1nccn1-c1ccc(Cl)cc1)N1CCCc2ccccc21,0,.,-43,6,-1.1
Cc1ccc(-c2cn3cccnc3n2)cc1NC(=O)c1cccs1,0,.,-15,-1,2
CCOC(=O)c1c(N2C(=O)Nc3ccccc3N2O)sc2c1CCCC2,2,19,-31,30*,-0.19
COc1cc2c(cc1OC)C1(Nc3c-2c(C)nn3-c2ccccc2)C(=O)Nc2ccccc21 (configuration not stated),9.3*,-17,-60,2,-1.5
Cc1ccc(C(=O)NCCn2c(N)c(C#N)c3nc4ccccc4nc32)cc1,6,-450,-32,9,4.1*
O=C1CCCN=C(Nc2ccc(F)c(Cl)c2)S1,.,.,.,.,-1.85
COc1cc2ccccc2cc1C(=O)NC(=S)Nc1cccc(C(=O)O)c1,8.9*,.,.,.,0.5
Cc1cc(S(=O)(=O)NC2CCN(Cc3ccccc3)CC2)c(C)cc1Cl,.,.,.,.,-0.34
COc1ccc(C2(C(=O)N3CCOCC3)CCCC2)cc1,-1,-8,-40,-16,0.23
O=c1c(-c2nnc(SCc3ccc(Cl)c(Cl)c3)o2)cccn1Cc1ccccc1,11*,4,-69,13,.
COc1ccccc1OCCCc1c(C)n[nH]c1C,-1,0,100*,-30,-0.01
O=S(=O)(Nc1c(S(=O)(=O)c2ccccc2)c2nc3ccccc3nc2n1C1CCCCC1)c1ccccc1,1,.,-9,27*,-0.25
Cc1ccc(/C=C2/SC(=S)N(CC(=O)Nc3ncc(Cc4ccc(C)cc4)s3)C2=O)cc1,11*,-23,-48,-10,-0.65
CCSc1nc2c(c(=O)[nH]1)C(c1cccs1)C(C(=O)OC)=C(C)N2 (configuration not stated),2,-12,-24,7,0.02
O=C(O)c1cccc(NC(=O)c2ccc(Cl)c(S(=O)(=O)N3CCCCCC3)c2)c1,9.7*,41,.,.,0.5
Cc1ccccc1-c1nsc(SCC(=O)Nc2ccc3c(c2)OCO3)n1,9.4*,13,-6,1,-0.49
COc1ccc(/C=C/c2cc(=O)c3cc(Cl)ccc3o2)cc1,10*,-15,-43,0,-0.53
Cc1cccc(Oc2nccc(C(F)(F)F)c2C(=O)Nc2ccc(F)cc2F)c1,.,.,.,.,3.6*
CNc1cc(N2CCN(S(=O)(=O)N(C)C)CC2)ccc1[N+](=O)[O-],0,.,.,.,0.69
CCNC(=S)N/N=C/c1ccc(F)cc1,1,.,.,.,-0.28
SMILES,RAM network inh,INS promoter inh,Yeast growth inh,Yeast lifespan up,Insulin prom up
COc1ccc2c(C(=O)CN(C)C3CCCCC3)c[nH]c2c1,0,-11,-43,-8,4.5*
Cc1ccc(S(=O)(=O)NCC(=O)OCC(=O)NCc2ccc(F)cc2)cc1,0,22,.,.,.
Cc1nnc(-c2cccc(Br)c2)c2cn(-c3ccc(Br)cc3)nc12,2,.,-21,-11,-1.3
Nc1c(C(=O)Nc2ccccc2)sc2nc(-c3ccco3)ccc12,11*,80*,-11,-18,0.73
COc1cccc(C2CC(c3cccs3)=NN2C(=O)CSc2nc3c(cnn3-c3ccc(F)cc3)c(=O)[nH]2)c1OC (configuration not stated),11*,-61,-29,6,-0.01
COc1ccc(-c2nnc(S/C(=C/c3ccc(Cl)cc3)C(=O)O)o2)cc1,4,40,.,.,2
Nc1nc(Nc2ccccc2Cl)cc(=O)[nH]1,.,.,.,.,-0.52
O=C1c2cccc3cccc(c23)C(=O)N1c1ccncc1,1,58,26,.,0.74
CCOC(=O)c1c(C2CC2)csc1NC(=O)COC(=O)CCS(=O)(=O)c1ccc(C)cc1,9.2*,-27,-8,2,0.05
O=C(COc1ccccc1)N1CCN=C1SCc1cccnc1,1,.,56*,-16,0.46
O=C1CC(c2ccc(Cl)cc2)CC(=O)C1CS(=O)(=O)c1ccccc1 (configuration not stated),1,-64,.,.,-0.22
Nc1ccc(O)c2c1C(=O)c1ccccc1C2=O,3,-14,69*,-5,.
CC(=O)c1c(COC(=O)c2ccccc2Cl)nc2ccccc2[n+]1[O-],.,.,.,.,0.46
O=C(N/N=C/c1cc(Cl)cc([N+](=O)[O-])c1O)C1CC1,.,.,.,.,-1.2
Cc1cc(C(=O)CN2C(=O)NC(C)(CC(C)C)C2=O)c(C)n1-c1ccc2c(c1)OCO2 (configuration not stated),1,.,-21,65*,0.59
CCn1c(Cn2nnc(-c3ccccc3)n2)nnc1SCC(=O)Nc1ccc(C(C)=O)cc1,1,10,-44,-14,4.9*
Cc1cc(C)c2c(c1)-c1c(ssc1=S)C(C)(C)N2C(=O)CN1C(=O)c2ccccc2C1=O,11*,-42,-33,-1,-0.28
Cc1ccc(N2CCN(c3ccc(NC(=O)CCC(=O)O)cc3)CC2)cc1,1,73*,-13,-1,0.3
CC(C)=C1C(=O)NN(c2cccc(Cl)c2)C1=O,1,10,3,12,-0.13
Cc1ccc(Cl)cc1NC(=S)N(Cc1ccccc1)Cc1cccnc1,1,.,.,.,-0.84
Cc1cccc(OCCCOc2cccc3cccnc23)c1C,0,.,73*,-28,0.19
FC(F)(F)c1nc2cc3nc4ccccc4[nH]c3cc2n1,.,.,.,.,0.54
CCN(C#N)c1nc(NC(C)C)nc(NC(C)C)n1,1,12,-23,-10,-6.2
Cc1cc(C(=O)CN2C(=O)NC3(CCCC3)C2=O)c(C)n1-c1ccc2c(c1)OCO2,1,.,14,4,-0.85
CCCCn1c(N)c(S(=O)(=O)c2ccc(C)cc2)c2nc3ccccc3nc21,9.5*,-7,-21,3,-0.27
Cc1cc(C(C)(C)C)oc1C(=O)N(CC(=O)NC1CCCC1)Cc1ccccc1,3,.,-31,5,0.54
COc1ccccc1-c1cc(C(=O)NCc2ccccc2)no1,2,.,-21,-17,-0.26
O/N=C/c1ccc(OCc2ccccc2)c(Br)c1,-1,-5,45*,-11,1.2
Cn1c(=O)c2c(ncn2CC(=O)N/N=C/c2ccc(Br)s2)n(C)c1=O,1,-13,-10,6,0.08
Cc1ccc(C(=O)NC(=S)Nc2cccc(NC(=O)c3ccccc3Cl)c2)cc1[N+](=O)[O-],3,-31,-44,-5,-0.28
